{"source": "ChEMBL document CHEMBL4049454", "about": "“7-Substituted 2-Nitro-5,6-dihydroimidazo[2,1-b][1,3]oxazines: Novel Antitubercular Agents Lead to a New Preclinical Candidate for Visceral Leishmaniasis” (J Med Chem, 2017)", "key": {"Trypanosoma cruzi": {"tested_on": "Trypanosoma cruzi", "assay": "[…] activity against Trypanosoma cruzi infected in human MRC-5 cells by luciferase reporter gene assay", "format": "functional, cell-based", "settings": "MRC5", "outline": "(§1)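 Run at LMPH as IC50 determinations. L. infantum was grown in primary peritoneal mouse macrophages and T. cruzi on human lung fibroblasts (MRC-5). Each value is the mean of at least two independent determinations, run alongside MRC-5 and macrophage cytotoxicity tests.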"}, "[1]": {"tested_on": "Mycobacterium tuberculosis", "assay": "Antitubercular activity against Mycobacterium tuberculosis infected in BALB/c mouse assessed as reduction in bacterial burden at 100 mg/kg, po qd administered every 5 days a week for 3 weeks", "format": "functional, organism-based", "outline": "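Acute infection model in BALB/c mice: dosing at 100 mg/kg daily, 5 days a week for 3 weeks, starting day 11 after infection. Read-out is CFU reduction in treated mice, usually reported as a ratio of mean CFU reduction versus mice given the reference nitroimidazole.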"}, "[2]": {"assay": "Apparent permeability from basolateral to apical side in human Caco2 cells after 150 mins by LC-MS/MS analysis", "format": "ADME, cell-based", "settings": "Caco-2"}, "[3]": {"assay": "Apparent permeability from apical to basolateral side in human Caco2 cells after 150 mins by LC-MS/MS analysis", "format": "ADME, cell-based", "settings": "Caco-2"}, "[4]": {"assay": "Extrapolated AUCinfinity in swiss albino mouse plasma at 40 mg/kg, po by LC-MS/MS analysis"}, "Leishmania infantum": {"tested_on": "Leishmania infantum", "assay": "Antileishmanial activity against Leishmania infantum infected in primary peritoneal mouse macrophages by luciferase reporter gene assay", "format": "functional", "outline": "as §1"}}, "note": "The source made the active and inactive calls. The calls are words filed in the database; no cut-off is given here."}
{"smiles": "O=[N+]([O-])c1cn2c(n1)OC(COc1ccc(OC(F)(F)F)cc1)CC2", "note": "(stereo not drawn)", "values": [{"measurement": "IC50", "setting": "Trypanosoma cruzi", "value": 61, "unit": "nM"}]}
{"smiles": "C[C@]1(COCc2ccc(-c3ccc(OC(F)(F)F)cc3)cc2)CCn2cc([N+](=O)[O-])nc2O1", "values": [{"measurement": "Activity", "setting": "[1]", "value": "Active"}]}
{"smiles": "C[C@]1(COc2ccc(OC(F)(F)F)cc2)Cn2cc([N+](=O)[O-])nc2O1", "values": [{"measurement": "Papp B→A at […]", "setting": "[2]", "value": 24.7, "unit": "×10⁻⁶ cm/s"}, {"measurement": "Papp A→B at […]", "setting": "[3]", "value": 22.6, "unit": "×10⁻⁶ cm/s"}]}
{"smiles": "O=[N+]([O-])c1cn2c(n1)OC[C@@H](OCc1ccc(OC(F)(F)F)cc1)C2", "values": [{"measurement": "Activity", "setting": "[1]", "value": "Active"}]}
{"smiles": "O=[N+]([O-])c1cn2c(n1)OC(COc1ccc(-c3ccc(F)cc3)cc1)CC2", "note": "(stereo not drawn)", "values": [{"measurement": "IC50", "setting": "Trypanosoma cruzi", "value": 63, "unit": "nM"}]}
{"smiles": "O=[N+]([O-])c1cn2c(n1)OC(COCc1ccc(-c3ccc(OC(F)(F)F)cc3)cc1)CC2", "note": "(stereo not drawn)", "values": [{"measurement": "AUC(0-inf)", "setting": "[4]", "value": 47100, "unit": "ng·h/mL"}]}
{"smiles": "O=[N+]([O-])c1cn2c(n1)OC(COc1ccc(-c3ccc(F)nc3)nc1)CC2", "note": "(stereo not drawn)", "values": [{"measurement": "IC50", "setting": "Leishmania infantum", "value": "> 64000", "unit": "nM"}]}
